Reference: PubChem BioAssay
Active and inactive are the calls of the source. Rule as the data show it, unless noted: active = inhibition above about 30%; inactive = the rest.

Assays:
[1] = reduced viability of SK-BR-3 breast cancer cells – cell-based, 24 h, human, pilot screen (AID 572;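 active = viability at or below 10% of carrier control in both of two separate runs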;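 also: compound exposure lasted between 18 and 24 h rather than exactly 24 h; 100% = carrier-treated control wells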); conditions: SK-BR-3 viability, CellTiter-Glo luminescence, at 10 µM, stronger effect = lower value
[2] = HUVEC growth inhibition – cell-based, human, primary screen (AID 575;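 active = viability at or below 30% in both replicate assays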;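 also: 100% = median of untreated cell wells with 0.1% DMSO on each plate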); conditions: HUVEC proliferation, CellTiter-Glo luminescence, 72 h; at 10 µM; stronger effect = lower value
Outline: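 System: primary human umbilical vein endothelial cells; Quantity: 1250 endothelial cells in each well; Buffer or medium: supplemented EBM, 2% fetal bovine serum; Doses: one dose, 10 µM final, 0.1% DMSO; Incubation: 72 h compound incubation; Technique: ATP-based CellTiter-Glo luminescent read; Evaluation: percent of median DMSO-control luminescence; Controls: vehicle and MePR control wells.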

[3] = H69AR cell proliferation blockers – human, duplicate replicates, primary screen (AID 580;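 active = viability at or under a set limit in both replicates, limit being median viability minus 3 SD, cut at about 48% in these data, passing the limit was not always enough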;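 also: 100% = mean luminescence of untreated wells and 0% = no signal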); conditions: H69AR lung tumor cells viability, ATP luminescence, 72 h; at 10 µM; stronger effect = lower value
[4] = MRP1 drug-resistance reversers in H69AR cells – cell-based, doxorubicin co-treatment, pilot screen (AID 601;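 active = viability loss from added drug above about 55%, and viability with drug at most 40%, in both replicates, limit read from the data, passing the limit was not always enough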); conditions: CellTiter-Glo, 72 h, at 10 µM; for differential viability (reversal): stronger effect = higher value
[5] = yeast transport mutant growth inhibition pilot in 384-well plates, post-Golgi transport modulator project (AID 636; in the data active = inhibition above about 31%); conditions: absorbance 615 nm, about 18 h, stronger effect = higher value
[6] = growth suppression of yeast trafficking mutant, preliminary HTS, modulators of trafficking downstream of Golgi apparatus project, 1536-format plate, OD 615 nm (AID 637); conditions: yeast transport mutant growth, absorbance 615 nm, 18 h; stronger effect = higher value
[7] = H69AR cells + 2 uM doxorubicin, measured here: viability with 2 uM doxorubicin, stronger effect = lower value
[8] = H69AR cells, compound alone cytotoxicity

Row | SMILES | viability [1] | viability [2] | viability [3] | differential viability (reversal) ([4]; H69AR cells + 2 uM doxorubicin) | viability [4, 7] [%] | viability [4, 8] [%] | inhibition [5] | inhibition [6]
1 | Cc1ccc2cc(C(c3nnnn3C3CCCC3)N3CCN(c4ccc(F)cc4)CC3)c(=O)[nH]c2c1 (stereo not drawn) | 93% (inactive) | 101% (inactive) | 67.6% (inactive) | 8.08% (inactive) | 59.6 | 67.6 | -5.6% (inactive) | 1.27% (inactive)
2 | O=C(O)Cc1ccccc1C(=O)O | 120% (inactive) | 92.2% (inactive) | 95.1% (inactive) | -0.3% (inactive) | 95.4 | 95.1 | -6.85% (inactive) | 1.29% (inactive)
3 | O=C(C1CCN(S(=O)(=O)c2cnc[nH]2)CC1)N1CCN(c2ncccn2)CC1 | 112% (inactive) | 111% (inactive) | 102% (inactive) | 19.5% (inactive) | 82.8 | 102 | -5.33% (inactive) | 0% (inactive)
4 | NS(=O)(=O)c1cc2c(cc1Cl)NC=NS2(=O)=O | 104% (inactive) | 93.9% (inactive) | 100% (inactive) | 4.17% (inactive) | 95.9 | 100 | 0.13% (inactive) | 1% (inactive)
5 | CCN(CC)C(=O)CSC1=C(C#N)C(c2ccco2)C(C(=O)OCCOC)=C(C)N1 (stereo not drawn) | 116% (inactive) | 101% (inactive) | 78% (inactive) | 6.37% (inactive) | 71.6 | 78 | -6.16% (inactive) | 2.58% (inactive)
6 | COC(=O)CSc1ncccc1-c1nc2ccccc2[nH]1 | 110% (inactive) | 96.9% (inactive) | 90.8% (inactive) | -0.73% (inactive) | 91.5 | 90.8 | -2.33% (inactive) | -5.48% (inactive)
7 | O=C(Nc1ccncc1)C1c2ccccc2Oc2ccccc21 | 121% (inactive) | 100% (inactive) | 92.3% (inactive) | -8.33% (inactive) | 101 | 92.3 | -2.3% (inactive) | 14.4% (inactive)
8 | CCOC(=O)CC(=O)CSc1nc(-c2cccnc2)ccc1C#N | 118% (inactive) | 98.6% (inactive) | 68.4% (inactive) | -24% (inactive) | 92.4 | 68.4 | -3.97% (inactive) | 0% (inactive)
9 | Cc1ccccc1NC(=O)CN1CCC(NC(=O)Nc2ccccc2)CC1 | 108% (inactive) | 104% (inactive) | 84.8% (inactive) | -4.37% (inactive) | 89.1 | 84.8 | -7.7% (inactive) | -3.64% (inactive)
10 | O=C(O)CCn1c(=O)c2ccccc2c2ccccc2c1=O | 87% (inactive) | 109% (inactive) | 100% (inactive) | 5.16% (inactive) | 94.8 | 100 | 0.14% (inactive) | -8.06% (inactive)
11 | O=C(O)/C=C/c1ccc(O)c(O)c1 | 94% (inactive) | 69% (inactive) | 97.9% (inactive) | 5.39% (inactive) | 92.5 | 97.9 | -0.39% (inactive) | 1% (inactive)
